Test results from ChEMBL document CHEMBL4028864 (J Med Chem, 2017).

Experiments:
[1] = Half life in rat liver microsome preincubated for 5 mins followed by NADPH addition by LC-MS/MS analysis; type: ADME; conditions: liver microsomes
[2] = Clearance in Wistar rat at 1 mg/kg, iv by LC-MS/MS analysis; type: ADME, organism-based; conditions: in vivo
Method in brief: (§1)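 Wistar rats given a single 1 mg/kg iv dose. Plasma concentration–time profiles were plotted as mean ± SEM and sampled through 24 h postdose. Values were taken from the iv profile.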

[3] = target: T1, Protein deacetylase HDAC6 (Homo sapiens, UniProt Q9UBN7); assay: Inhibition of N-terminal GST tagged human HDAC6 (1 to 1215 residues) expressed in baculovirus infected insect cells using RHKKAc as substrate in presence of ATP
T1 sequence (Q9UBN7 whole entry): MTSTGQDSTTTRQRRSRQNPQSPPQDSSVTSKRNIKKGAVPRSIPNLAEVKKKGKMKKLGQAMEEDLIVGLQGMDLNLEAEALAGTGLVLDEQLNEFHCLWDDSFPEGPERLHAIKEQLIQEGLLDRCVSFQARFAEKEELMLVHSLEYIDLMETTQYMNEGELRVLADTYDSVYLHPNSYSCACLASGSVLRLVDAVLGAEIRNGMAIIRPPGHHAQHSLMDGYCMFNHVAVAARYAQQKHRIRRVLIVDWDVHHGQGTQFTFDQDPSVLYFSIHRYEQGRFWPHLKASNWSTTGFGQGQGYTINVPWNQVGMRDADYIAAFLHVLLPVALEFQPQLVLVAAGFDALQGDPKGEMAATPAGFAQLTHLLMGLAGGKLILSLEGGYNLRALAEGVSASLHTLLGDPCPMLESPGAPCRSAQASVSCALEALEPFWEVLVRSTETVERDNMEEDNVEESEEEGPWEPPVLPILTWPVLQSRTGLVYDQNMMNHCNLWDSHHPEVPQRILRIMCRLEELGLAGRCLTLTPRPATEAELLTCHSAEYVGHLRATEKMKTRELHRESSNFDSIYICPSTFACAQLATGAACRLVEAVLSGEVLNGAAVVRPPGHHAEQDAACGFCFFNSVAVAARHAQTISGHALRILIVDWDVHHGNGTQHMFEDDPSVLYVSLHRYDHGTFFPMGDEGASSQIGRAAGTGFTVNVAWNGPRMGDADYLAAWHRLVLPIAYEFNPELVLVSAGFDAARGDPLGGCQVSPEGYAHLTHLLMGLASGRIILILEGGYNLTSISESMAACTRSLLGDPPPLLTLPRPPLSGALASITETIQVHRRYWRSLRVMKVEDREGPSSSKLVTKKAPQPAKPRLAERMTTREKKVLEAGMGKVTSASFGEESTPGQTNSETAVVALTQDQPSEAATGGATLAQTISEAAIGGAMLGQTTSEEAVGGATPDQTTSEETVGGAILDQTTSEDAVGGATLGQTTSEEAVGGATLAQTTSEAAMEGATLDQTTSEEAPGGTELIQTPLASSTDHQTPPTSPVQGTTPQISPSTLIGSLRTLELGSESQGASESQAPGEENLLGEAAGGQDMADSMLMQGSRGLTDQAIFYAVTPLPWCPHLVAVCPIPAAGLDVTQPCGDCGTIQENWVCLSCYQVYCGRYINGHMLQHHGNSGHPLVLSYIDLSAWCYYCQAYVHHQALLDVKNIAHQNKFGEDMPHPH

[4] = target: T2, Tyrosine-protein kinase JAK2 (Homo sapiens, UniProt O60674); assay: Inhibition of human JAK2 using poly[Glu:Tyr] as substrate in presence of [gamma-33P]-ATP
T2 sequence (O60674 whole entry, the tested form may be a part): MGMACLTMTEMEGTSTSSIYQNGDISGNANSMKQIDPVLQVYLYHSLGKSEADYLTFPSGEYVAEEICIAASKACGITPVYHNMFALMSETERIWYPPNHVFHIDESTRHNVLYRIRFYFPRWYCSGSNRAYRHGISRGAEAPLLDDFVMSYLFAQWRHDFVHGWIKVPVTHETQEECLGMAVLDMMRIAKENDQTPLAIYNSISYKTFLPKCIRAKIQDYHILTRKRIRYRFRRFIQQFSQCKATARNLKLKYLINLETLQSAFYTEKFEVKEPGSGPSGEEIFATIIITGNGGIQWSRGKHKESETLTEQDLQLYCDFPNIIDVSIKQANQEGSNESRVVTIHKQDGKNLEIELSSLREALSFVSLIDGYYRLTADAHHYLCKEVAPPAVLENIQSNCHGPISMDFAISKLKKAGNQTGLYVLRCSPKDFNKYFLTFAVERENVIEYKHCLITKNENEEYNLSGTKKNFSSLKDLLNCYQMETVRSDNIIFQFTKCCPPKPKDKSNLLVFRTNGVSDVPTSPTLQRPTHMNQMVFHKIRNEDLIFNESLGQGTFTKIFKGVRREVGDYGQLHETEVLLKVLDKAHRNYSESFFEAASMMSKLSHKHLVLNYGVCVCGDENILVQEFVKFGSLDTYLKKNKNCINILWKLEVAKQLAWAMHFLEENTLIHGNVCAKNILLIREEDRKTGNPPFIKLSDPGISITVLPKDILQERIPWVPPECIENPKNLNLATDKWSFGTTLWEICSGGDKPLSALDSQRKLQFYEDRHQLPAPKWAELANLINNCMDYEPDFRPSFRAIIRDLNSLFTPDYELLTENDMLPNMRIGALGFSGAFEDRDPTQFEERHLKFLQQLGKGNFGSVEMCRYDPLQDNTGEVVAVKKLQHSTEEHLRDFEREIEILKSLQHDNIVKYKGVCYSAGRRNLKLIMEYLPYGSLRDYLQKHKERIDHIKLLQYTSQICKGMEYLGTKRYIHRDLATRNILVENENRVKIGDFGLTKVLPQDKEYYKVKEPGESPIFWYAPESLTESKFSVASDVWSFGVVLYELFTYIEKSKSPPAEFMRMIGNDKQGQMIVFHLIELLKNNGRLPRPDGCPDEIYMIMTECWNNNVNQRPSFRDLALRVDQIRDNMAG

[5] = target: T2, Tyrosine-protein kinase JAK2; assay: Binding affinity to N-terminal His tagged human recombinant JAK2 (1014 to 1132 residues) expressed in Escherichia coli after 60 to 90 mins by LC/MS analysis; conditions: read-out: Kd(app)
[6] = target: Tyrosine-protein kinase JAK1 (Homo sapiens, UniProt P23458); assay: Inhibition of human JAK1 using poly[Glu:Tyr] as substrate in presence of [gamma-33P]-ATP
Method in brief: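 Kinase inhibition was tested by radiometric "Hotspot" profiling at a contract laboratory with 10 μM ATP.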

[7] = target: Non-receptor tyrosine-protein kinase TYK2 (Homo sapiens, UniProt P29597); assay: Inhibition of wild type human TYK2 (V877 to C1187 residues) expressed in mammalian cells assessed as residual activity at 1 uM by KINOMEscan assay relative to control; type: cell-based
[8] = target: SRSF protein kinase 3 (Homo sapiens) (UniProt Q9UPE1); assay: Inhibition of wild type human SRPK3 (P41 to P567 residues) expressed in bacterial cells assessed as residual activity at 1 uM by KINOMEscan assay relative to control; type: cell-based
Chain of SRSF protein kinase 3 (Homo sapiens) (Q9UPE1 whole entry, the tested form may be a part): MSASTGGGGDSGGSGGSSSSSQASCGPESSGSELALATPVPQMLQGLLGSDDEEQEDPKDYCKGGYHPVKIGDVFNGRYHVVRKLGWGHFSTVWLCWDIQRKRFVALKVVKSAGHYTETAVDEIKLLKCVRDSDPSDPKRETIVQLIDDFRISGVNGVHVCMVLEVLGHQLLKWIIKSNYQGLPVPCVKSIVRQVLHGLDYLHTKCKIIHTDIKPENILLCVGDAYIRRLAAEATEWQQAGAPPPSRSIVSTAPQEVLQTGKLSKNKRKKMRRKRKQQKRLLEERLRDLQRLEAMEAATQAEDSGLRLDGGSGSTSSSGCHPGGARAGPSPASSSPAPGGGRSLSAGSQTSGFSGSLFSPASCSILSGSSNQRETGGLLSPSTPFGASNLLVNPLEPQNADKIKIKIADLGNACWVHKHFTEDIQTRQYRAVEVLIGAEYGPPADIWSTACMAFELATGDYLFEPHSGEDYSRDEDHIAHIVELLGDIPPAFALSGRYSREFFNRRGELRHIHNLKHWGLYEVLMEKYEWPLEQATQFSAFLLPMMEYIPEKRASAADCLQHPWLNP

[9] = target: Histone deacetylase 3/Nuclear receptor corepressor 2 (HDAC3/NCoR2) (Homo sapiens, UniProt O15379); assay: Inhibition of human recombinant HDAC3 (1 to 428 residues)/N-terminal GST-tagged NCOR2 (395 to 489 residues) expressed in Baculovirus infected insect cells in presence of ATP
Chain of Histone deacetylase 3/Nuclear receptor corepressor 2 (HDAC3/NCoR2) (O15379 whole entry, the tested form may be a part): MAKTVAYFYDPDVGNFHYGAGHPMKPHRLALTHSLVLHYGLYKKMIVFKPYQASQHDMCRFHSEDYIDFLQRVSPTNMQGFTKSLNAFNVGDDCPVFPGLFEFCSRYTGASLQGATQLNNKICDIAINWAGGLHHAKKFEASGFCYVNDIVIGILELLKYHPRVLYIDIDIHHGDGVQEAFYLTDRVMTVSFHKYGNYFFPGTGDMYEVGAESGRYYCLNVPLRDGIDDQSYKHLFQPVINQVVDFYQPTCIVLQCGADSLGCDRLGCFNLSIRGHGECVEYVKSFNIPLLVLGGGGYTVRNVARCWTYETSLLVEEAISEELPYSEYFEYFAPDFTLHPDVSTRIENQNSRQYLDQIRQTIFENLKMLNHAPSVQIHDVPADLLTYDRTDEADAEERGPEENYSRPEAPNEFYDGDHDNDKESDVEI
Chain of Histone deacetylase 3/Nuclear receptor corepressor 2 (HDAC3/NCoR2) (Q9Y618 whole entry, further chain, the tested form may be a part): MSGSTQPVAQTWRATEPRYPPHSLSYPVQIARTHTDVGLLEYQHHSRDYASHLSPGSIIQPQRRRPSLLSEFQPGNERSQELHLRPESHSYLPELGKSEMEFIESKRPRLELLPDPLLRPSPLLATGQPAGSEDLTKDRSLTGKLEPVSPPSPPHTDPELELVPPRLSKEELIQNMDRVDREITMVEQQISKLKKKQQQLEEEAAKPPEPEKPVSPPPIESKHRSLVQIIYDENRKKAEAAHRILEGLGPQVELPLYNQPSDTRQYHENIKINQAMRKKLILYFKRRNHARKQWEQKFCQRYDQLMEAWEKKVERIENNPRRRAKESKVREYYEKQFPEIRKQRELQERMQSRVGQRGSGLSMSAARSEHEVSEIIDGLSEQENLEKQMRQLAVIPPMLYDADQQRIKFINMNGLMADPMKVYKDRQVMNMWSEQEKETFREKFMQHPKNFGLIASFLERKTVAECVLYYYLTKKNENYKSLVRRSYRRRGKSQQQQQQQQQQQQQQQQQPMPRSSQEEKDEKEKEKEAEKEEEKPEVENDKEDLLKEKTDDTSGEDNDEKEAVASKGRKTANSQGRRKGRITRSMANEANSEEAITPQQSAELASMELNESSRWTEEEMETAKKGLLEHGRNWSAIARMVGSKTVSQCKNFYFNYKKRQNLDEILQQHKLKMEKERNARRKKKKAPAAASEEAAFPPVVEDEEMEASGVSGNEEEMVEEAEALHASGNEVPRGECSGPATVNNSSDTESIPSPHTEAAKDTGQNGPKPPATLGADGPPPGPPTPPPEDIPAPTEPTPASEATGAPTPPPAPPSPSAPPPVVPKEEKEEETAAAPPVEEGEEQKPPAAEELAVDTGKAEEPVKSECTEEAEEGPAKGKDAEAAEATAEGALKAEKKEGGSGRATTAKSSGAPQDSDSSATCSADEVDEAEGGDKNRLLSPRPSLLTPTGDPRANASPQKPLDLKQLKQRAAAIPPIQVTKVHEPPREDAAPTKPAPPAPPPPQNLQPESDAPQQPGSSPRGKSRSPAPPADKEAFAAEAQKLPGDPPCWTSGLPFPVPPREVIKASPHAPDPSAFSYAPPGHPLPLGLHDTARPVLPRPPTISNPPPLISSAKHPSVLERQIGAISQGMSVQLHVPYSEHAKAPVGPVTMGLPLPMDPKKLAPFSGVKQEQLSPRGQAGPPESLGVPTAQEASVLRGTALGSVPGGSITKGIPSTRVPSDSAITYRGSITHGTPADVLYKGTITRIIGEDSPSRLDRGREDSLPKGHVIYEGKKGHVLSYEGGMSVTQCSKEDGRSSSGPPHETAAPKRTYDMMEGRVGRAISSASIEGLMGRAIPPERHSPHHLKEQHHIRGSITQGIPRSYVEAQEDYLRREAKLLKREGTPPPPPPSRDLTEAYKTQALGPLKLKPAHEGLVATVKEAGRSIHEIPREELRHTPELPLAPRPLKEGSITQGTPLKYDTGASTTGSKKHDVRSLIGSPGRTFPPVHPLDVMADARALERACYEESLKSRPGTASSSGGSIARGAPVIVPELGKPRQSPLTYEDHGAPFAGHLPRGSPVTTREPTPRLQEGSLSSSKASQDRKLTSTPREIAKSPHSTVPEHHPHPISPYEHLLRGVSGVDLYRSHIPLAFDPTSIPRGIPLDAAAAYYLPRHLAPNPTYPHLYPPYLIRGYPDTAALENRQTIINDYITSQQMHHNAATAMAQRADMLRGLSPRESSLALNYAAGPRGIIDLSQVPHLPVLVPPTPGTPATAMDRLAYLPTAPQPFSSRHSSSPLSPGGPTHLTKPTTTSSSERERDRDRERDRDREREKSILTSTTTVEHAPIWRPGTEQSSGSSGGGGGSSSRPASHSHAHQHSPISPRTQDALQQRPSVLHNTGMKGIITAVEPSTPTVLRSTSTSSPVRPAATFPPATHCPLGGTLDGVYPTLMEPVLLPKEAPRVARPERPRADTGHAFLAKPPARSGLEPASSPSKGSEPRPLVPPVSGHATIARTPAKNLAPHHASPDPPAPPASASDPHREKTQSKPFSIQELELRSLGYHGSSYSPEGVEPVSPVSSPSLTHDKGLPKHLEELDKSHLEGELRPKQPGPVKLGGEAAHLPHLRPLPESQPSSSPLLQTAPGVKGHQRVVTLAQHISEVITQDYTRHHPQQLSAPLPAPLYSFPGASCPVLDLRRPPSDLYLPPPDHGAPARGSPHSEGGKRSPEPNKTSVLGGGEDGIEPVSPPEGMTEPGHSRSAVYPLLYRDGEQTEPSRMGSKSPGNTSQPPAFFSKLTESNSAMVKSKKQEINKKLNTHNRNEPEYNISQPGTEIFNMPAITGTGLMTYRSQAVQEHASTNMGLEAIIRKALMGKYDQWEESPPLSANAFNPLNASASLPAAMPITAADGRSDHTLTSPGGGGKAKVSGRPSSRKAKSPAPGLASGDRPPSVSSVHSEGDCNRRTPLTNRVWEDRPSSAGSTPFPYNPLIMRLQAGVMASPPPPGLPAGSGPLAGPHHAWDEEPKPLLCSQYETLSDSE
Method in brief: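 HDAC enzyme inhibition was run by a contract laboratory.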

[10] = tested on: HCT-116; assay: Antiproliferative activity against human HCT116 cells after 72 hrs by MTT assay; type: functional, cell-based; conditions: HCT-116, 72 h
[11] = tested on: KMS-12-BM; assay: cells; type: functional, cell-based; conditions: Homo sapiens, 48 h
[12] = cells; type: functional, cell-based; conditions: Homo sapiens, XG6, 48 h
[13] = cells; type: ADME, cell-based; conditions: Homo sapiens, AC10, 24 h
[14] = Terminal half life in Wistar rat at 1 mg/kg, iv by LC-MS/MS analysis; type: ADME, organism-based; conditions: in vivo, read-out: beta t1/2 (converted); method in brief: as §1
[15] = AUC (0 to infinity) in Wistar rat at 1 mg/kg, iv by LC-MS/MS analysis; type: ADME, organism-based; design: dose 1 mg/kg, time infinity, route intravenous; conditions: in vivo; method in brief: as §1
[16] = Volume of distribution at steady state in Wistar rat at 1 mg/kg, iv by LC-MS/MS analysis; type: ADME, organism-based; conditions: in vivo, read-out: Vdss; method in brief: as §1
[17] = Terminal half life in Wistar rat at 5 mg/kg, po administered via gavage by LC-MS/MS analysis; type: ADME, organism-based; conditions: in vivo, read-out: beta t1/2 (converted)
Method in brief: (§2)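 Wistar rats given a single 5 mg/kg oral dose. Plasma concentration–time profiles were plotted as mean ± SEM and sampled through 24 h postdose.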

[18] = Tmax in Wistar rat at 5 mg/kg, po administered via gavage by LC-MS/MS analysis; type: ADME, organism-based; conditions: in vivo; method in brief: as §2
[19] = Oral bioavailability in Wistar rat at 5 mg/kg administered via gavage by LC-MS/MS analysis; type: ADME, organism-based; conditions: in vivo; method in brief: as §2
[20] = tested on: MOLM-14; assay: Induction of apoptosis in human MOLM14 cells assessed as increase in cleaved PARP level at 1 to 6 uM after 24 hrs by immunoblotting analysis; type: functional, cell-based
Method in brief: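 KMS-12-BM and MOLM-14 cells were treated for 24 h and then lysed. Cleaved PARP was detected by immunoblotting.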

[21] = tested on: Plasma; assay: Drug uptake in Wistar rat plasma at 5 mg/kg, po administered via gavage or 1 mg/kg, iv after 4 to 24 hrs by LC-MS/MS analysis; type: ADME, organism-based; conditions: in vivo
Method in brief: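 Wistar rats dosed once at 5 mg/kg po or 1 mg/kg iv. Plasma levels were followed as mean ± SEM over 24 h postdose and checked against the limit of quantitation at each time point.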

Compound: O=C(CCCCCCn1cc(-c2ncnc3[nH]ccc23)cn1)NO
- half-life [1]: > 200 min
- clearance [2]: 95.1 mL/min/kg
- IC50 [3]: 1.4 nM
- IC50 [4]: 75 nM
- Kd [5]: 5000 nM
- IC50 [6]: 17 nM
- Activity [7]: 3.3%
- Activity [8]: 18%
- IC50 [9]: 3.9 nM
- IC50 [10]: 2320 nM
- IC50 [11]: 2020 nM
- IC50 [12]: 2010 nM
- IC50 [13]: > 100000 nM
- half-life [14]: 21 min
- AUC(0-inf) [15]: 175 ng·h/mL
- Vd [16]: 1.49 L/kg
- half-life [17]: 34.8 min
- Tmax [18]: 4.98 min
- bioavailability [19]: 1.4%
- Activity [20]: Dose-dependent effect
- Drug uptake [21]: Not Active
